# High-throughput results as filed in PubChem.
# TRPC4 potent = positive allosteric modulators of TRPC4, primary screen, cell-based, mouse TRPC4beta, HEK293 mu-opioid, Fluo-4 calcium; Short transient receptor potential channel 4 (Mus musculus), Q9QUQ5; 310,000 compounds, 0.42% hits; B-score at 10 µM; DAMGO EC20, Fluo-4 Ca2+ flux; hits give high values;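 active = B-score of calcium response area above 5 SD of library B-scores, with initial fluorescence ratio within 5 SD of library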;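 also: B-score of integrated fluorescence ratio over time as area under calcium response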
# TRPC4 block = inhibitors of mouse TRPC4 channel, primary screen, Fluo4 calcium, HEK293 TRPC4beta/mu-opioid cells; Short transient receptor potential channel 4 (Mus musculus), Q9QUQ5; DAMGO-evoked Fluo4 calcium flux; hits give low values; B-score at 10 µM; 300,000 compounds, 0.39% hits; AID 2247, 2010;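 active = B-score over 3 SD under the library average, no early fluorescence shift, positive overall ratio signal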
#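 Assay system: HEK293 cells with stable TRPC4beta plus mu-opioid receptor expression. Dosing: single dose. Measured by: Fluo4 Ca2+ flux fluorescence. Also added: DAMGO in two steps, submaximal then maximal. Read-out: B score from integrated Fluo4 fluorescence ratio.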
# TRPC6 inh = mouse TRPC6 channel inhibitors, primary screen, cell-based, HEK293, membrane potential dye; 310,000 compounds, 1.1% hits; B-score at 10 µM; Short transient receptor potential channel 6 (Mus musculus), Q61143; ACh-evoked depolarization; hits give low values;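 active = B-score under library mean minus 3 SD, initial fluorescence not abnormally high, positive integrated signal ratio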;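 also: B-score derived from integrated fluorescence ratio over the kinetic read; more negative B-score means stronger inhibition of depolarization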
# TRPC6 act = mouse TRPC6 channel activators, primary screen, cell-based, HEK293, membrane potential dye. HEK293-TRPC6 membrane potential dye fluorescence; hits give high values. B-score at 10 µM. 310,000 compounds, 0.13% hits. Short transient receptor potential channel 6 (Mus musculus), Q61143. AID 2550, 2010;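 active = B-score of the integrated fluorescence ratio above library mean plus 3 SD, and starting fluorescence ratio within library mean plus 5 SD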;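 also: higher score means more depolarization so channel activation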
# TRPC4 agonist = activators of mouse TRPC4 channel, primary screen, Fluo4 calcium, HEK293 TRPC4beta/mu-opioid cells; Short transient receptor potential channel 4 (Mus musculus), Q9QUQ5; Fluo4 calcium fluorescence; hits give high values; B-score at 10 µM; 310,000 compounds, 0.49% hits; AID 2237, 2010;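 active = B-score above 5 SD of library B-scores, and initial fluorescence ratio not above library mean plus 5 SD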;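 also: positive B-score marks a calcium rise read as TRPC4 activation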
#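 Test system: HEK293 cells stably co-expressing mouse TRPC4beta and mu-opioid receptor | Schedule: Fluo4 dye loading 45 min at room temperature, 110 s recording | Measured by: Kinetic Fluo4 calcium fluorescence, 5 s baseline at 1 Hz | Evaluation: B score of integrated ratio | Controls: Buffer (low) and maximal DAMGO (high)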
# TRPC4 spec 2 = second selectivity test of TRPC6 inhibitors: effect on mouse TRPC4; shares compounds with TRPC6 inh; HEK293 TRPC4/MOR, membrane potential dye fluorescence; channel activated by saturating DAMGO dose; inhibition, % at 10 µM; 920 compounds, 42% hits;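 active = compounds whose fluorescence signal differed from control wells by over 3 SD, either direction, in both duplicate plates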
# TRPC4 spec = mouse TRPC4 modulation by TRPC6 hits, confirmation, selectivity assay for TRPC6 inhibitor project, cell-based, HEK293 TRPC4/mu-opioid, membrane potential dye; shares compounds with TRPC6 inh; membrane potential fluorescence; activity change, negative = inhibition, % at 10 µM; 920 compounds, 61% hits;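 active = rise or fall in signal beyond 3 SD of buffer-only wells in both replicate plates, either sign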;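 also: integrated kinetic ratio of fluorescence range over baseline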
# HEK293 MPD ctr 2-1 = nonspecific membrane potential effects, parental HEK293, confirmation, counter-screen for TRPC6 inhibitor project, cell-based, second counter screen; AID 2779, 2010; 920 compounds, 31% hits; parental HEK293 membrane potential dye fluorescence; maximal acetylcholine challenge after compound addition; signal change vs control, % at 10 µM; shares compounds with TRPC6 inh;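 active = membrane potential signal moving either way by over 3 SD of the maximum-effect control, in both duplicate plates, meaning non-specific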
# HEK293 MPD ctr-1 = membrane potential modulation in parental HEK293, confirmation, counter-screen for TRPC6 inhibitor project, cell-based. shares compounds with TRPC6 inh. parental HEK293 membrane potential dye fluorescence. membrane potential signal change, % at 10 µM. 920 compounds, 60% hits. AID 2780, 2010;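 active = membrane potential signal shifting up or down by more than 3 SD of buffer-only wells, on both duplicate plates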
# HEK293 MPD ctr-2 = parental HEK293 membrane potential modulation, confirmation, counter-screen for TRPC6 modulator project, cell-based; membrane potential dye fluorescence; AID 488924, 2010; 2,400 compounds, 51% hits; shares compounds with TRPC6 inh; membrane potential signal change, % at 10 µM;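 active = membrane potential signal moves up or down beyond 5 SD from buffer-only wells, on both duplicate plates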
# HEK293 MPD ctr 2-2 = second counter-screen for TRPC6 modulators: effect in parental HEK293 cells. shares compounds with TRPC6 inh. 2,400 compounds, 14% hits. membrane potential dye fluorescence; after compound, maximal acetylcholine stimulation. inhibition, % at 10 µM;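 active = membrane potential signal drops by more than 5 SD from the mean control signal, in both duplicate plates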;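 also: plate controls were acetylcholine ECmax control wells for no effect and buffer only wells for full effect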
# TRPC4 ctr mod = TRPC4 modulation by TRPC6 hit compounds, confirmation, selectivity assay for TRPC6 modulator project, cell-based, HEK293 TRPC4/mu-opioid, membrane potential dye, mouse; shares compounds with TRPC6 inh; membrane potential fluorescence; percent change from control (negative = decrease, positive = increase), % at 10 µM; 2,400 compounds, 69% hits; AID 488927, 2010;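 active = membrane potential signal moved up or down beyond 5 SD of buffer control wells, in both duplicate plates, actives on both sides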;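 also: plate controls were assay buffer wells for no effect and DAMGO maximal-effect wells for full effect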
# TRPC4/MOR inh 2 = mouse TRPC4 off-target activity of TRPC6 modulators, second screen | inhibition, % at 10 µM | shares compounds with TRPC6 inh | 2,400 compounds, 55% hits | AID 488928 | HEK293 TRPC4/mu-opioid, membrane potential dye fluorescence; stimulated with maximal-effect DAMGO;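 active = drop in membrane potential signal beyond 5 SD of the control wells in both duplicate plates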;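 also: TRPC4 counter screen for TRPC6 hits run under conditions tuned for TRPC6 not TRPC4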
# TRPC6 block conf = mouse TRPC6 channel inhibitors, confirmation, HEK293 cells, membrane potential dye, duplicate; inhibition, % at 10 µM; shares compounds with TRPC6 inh; 3,300 compounds, 43% hits; ACh-evoked depolarization; AID 488960, 2010;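 active = fluorescence ratio falls more than 5 SD below the full-stimulation control mean, in both duplicate runs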;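 also: integrated fluorescence ratio of peak minus minimum over baseline after agonist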
# TRPC6 act confirm = mouse TRPC6 channel activators, confirmation, HEK293 cells, membrane potential dye, duplicate; activation, % at 10 µM; HEK293-TRPC6 membrane potential dye fluorescence, FDSS; shares compounds with TRPC6 inh; 2,800 compounds, 11% hits;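 active = ratio signal rise beyond 5 SD above unstimulated control wells' mean, seen in both duplicate runs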;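 also: plate controls were buffer EC0 wells for no effect and acetylcholine ECmax response for full effect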
# The depositor's hits bear a star; i = inactive; · = no result shown. Shown are actives, neighbours in structure and some others; about 2.3% of the full set was active somewhere.
SMILES,TRPC4 potent,TRPC4 block,TRPC6 inh,TRPC6 act,TRPC4 agonist,HEK293 MPD ctr-2,HEK293 MPD ctr 2-2,TRPC4 ctr mod,TRPC4/MOR inh 2,TRPC6 block conf,TRPC6 act confirm,others
O=c1cc(C(F)(F)F)[nH]c2ccc(C(F)(F)F)cc12,i,i,-7*,i,i,·,·,·,·,105%*,·,TRPC4 spec 2=i;TRPC4 spec=15%*;HEK293 MPD ctr 2-1=i;HEK293 MPD ctr-1=11%*
COc1cccc(CNC(=O)CCCc2c[nH]c3ccccc23)c1,i,i,i,i,i,·,·,·,·,·,·,
CC1CCN(Cc2ccc(NC(=O)CC3Oc4ccccc4NC3=O)cc2)CC1 (stereo unspecified),i,i,-10*,i,i,·,·,·,·,81%*,i,TRPC4 spec 2=i;TRPC4 spec=i;HEK293 MPD ctr 2-1=-8.0%*;HEK293 MPD ctr-1=i
Cc1cc(N2CCN(C)CC2)nc(N2CCOCC2)n1,i,i,-5.7*,i,i,-246%*,i,-44%*,31%*,i,i,
O=C(c1ccc(NS(=O)(=O)c2ccccc2)cc1)N1CCOCC1,i,i,i,i,i,·,·,·,·,·,·,
Cc1sc(NC(=O)c2ccccc2)c(C(=O)NCCN(C)C)c1C,i,i,-11*,i,148*,-161%*,i,-31%*,74%*,62%*,i,
O=C(/C=C/c1ccc(Cl)cc1Cl)N(Cc1ccccc1)C1CCS(=O)(=O)C1 (stereo unspecified),i,i,i,i,i,·,·,·,·,·,·,
CCOC(=O)c1cnc2c(ccc3ccccc32)c1NCCN(C)C,i,i,-6.8*,i,i,·,·,·,·,i,i,TRPC4 spec 2=74%*;TRPC4 spec=-14%*;HEK293 MPD ctr 2-1=i;HEK293 MPD ctr-1=-232%*
CC1CCN(c2nc(/C=C/c3ccccc3)nc3ccccc23)CC1,i,i,-6.1*,i,i,i,i,-19%*,i,i,i,
